For one test, the system named is J774. Description: Activation of NF-kappaB in mouse J774 cells at 2.5 ug/ml after 1 hr by EMSA. It counts as cell-based. Summed up:
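Murine J774 macrophages in DMEM with 10% FBS and antibiotics, plated at 5×10^6 cells/well. ODNs were given alone or together for 1 h. For inhibition, the agonist ODN at 0.5 μg/mL was co-incubated with the modified ODN at 2.5 μg/mL. Nuclear extracts were resolved by EMSA on native polyacrylamide gels and read by autoradiography.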
Background: Mobility shift assays separate free from complexed probe on a gel.

For test [1], the system named is Mus musculus. Description: Immunostimulatory activity in C57BL/6 mouse assessed as induction of MCP1 level in serum at 2 mg/kg, sc after 2 hrs by Luminex multiplex assay. The class given is functional, organism-based. On the set-up: dose 2 mg/kg. The method, boiled down: (§1)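 Female C57BL/6 mice, 5–6 weeks old, n = 3, received a single 2 mg/kg subcutaneous ODN injection in the right flank. Blood was taken by retro-orbital bleeding 2 h later. Naive mice served as baseline. Representative of three experiments.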

The test system of test [2] is Mus musculus. Briefly: Immunostimulatory activity in C57BL/6 mouse assessed as induction of IL10 level in serum at 2 mg/kg, sc after 2 hrs by Luminex multiplex assay. The class given is functional, organism-based. On the set-up: dose 2 mg/kg. The method, boiled down: as §1
For test [3], the system named is Mus musculus. Description: Immunostimulatory activity in C57BL/6 mouse assessed as induction of KC level in serum at 2 mg/kg, sc after 2 hrs by Luminex multiplex assay. The class given is functional, organism-based. The arrangement: dose 2 mg/kg. The method, boiled down: as §1
Test [4] concerns Mus musculus. Briefly: Immunostimulatory activity in C57BL/6 mouse assessed as inhibition of 5'-CTATCTGACGTTCTCTGT-3'-induced IL10 production in serum at 2 mg/kg, sc administered 24 hrs prior to 5'-CTATCTGACGTTCTCTGT-3' challenge measured after 2 hrs by Luminex multiplex assay. On the set-up: dose 2 mg/kg. It counts as functional, organism-based. The method, boiled down:
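C57BL/6 mice received 2 mg/kg ODN sc in one flank. After 24 h, the TLR9 agonist ODN was given at 0.5 mg/kg sc in the opposite flank. Blood was drawn 2 h later and serum cytokines/chemokines were quantified by Luminex multiplex assay. Percent inhibition was taken against the agonist alone. Representative of three experiments.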

Test [5] deals with Splenocyte. Description: Immunostimulatory activity in C57BL/6 mouse splenocytes assessed as induction of IL6 secretion at 2 to 10 ug/ml after 24 hrs by sandwich ELISA. It counts as functional, cell-based. The method, boiled down: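 C57BL/6 splenocytes (mice 5–8 weeks) at 5 × 10^6 cells/mL in RPMI complete medium. ODNs dissolved in PBS were added and the cells incubated at 37 °C for 24 h. Supernatant IL-12 or IL-6 was measured by sandwich ELISA. Runs were done two or three times, in duplicate per concentration.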
(In general: In an ELISA, binding on a coated surface is turned into a signal by an enzyme label.)

Test [6] has as its target T1, Toll-like receptor 9 (Mus musculus) (UniProt Q9EQU3).
T1 sequence (whole entry): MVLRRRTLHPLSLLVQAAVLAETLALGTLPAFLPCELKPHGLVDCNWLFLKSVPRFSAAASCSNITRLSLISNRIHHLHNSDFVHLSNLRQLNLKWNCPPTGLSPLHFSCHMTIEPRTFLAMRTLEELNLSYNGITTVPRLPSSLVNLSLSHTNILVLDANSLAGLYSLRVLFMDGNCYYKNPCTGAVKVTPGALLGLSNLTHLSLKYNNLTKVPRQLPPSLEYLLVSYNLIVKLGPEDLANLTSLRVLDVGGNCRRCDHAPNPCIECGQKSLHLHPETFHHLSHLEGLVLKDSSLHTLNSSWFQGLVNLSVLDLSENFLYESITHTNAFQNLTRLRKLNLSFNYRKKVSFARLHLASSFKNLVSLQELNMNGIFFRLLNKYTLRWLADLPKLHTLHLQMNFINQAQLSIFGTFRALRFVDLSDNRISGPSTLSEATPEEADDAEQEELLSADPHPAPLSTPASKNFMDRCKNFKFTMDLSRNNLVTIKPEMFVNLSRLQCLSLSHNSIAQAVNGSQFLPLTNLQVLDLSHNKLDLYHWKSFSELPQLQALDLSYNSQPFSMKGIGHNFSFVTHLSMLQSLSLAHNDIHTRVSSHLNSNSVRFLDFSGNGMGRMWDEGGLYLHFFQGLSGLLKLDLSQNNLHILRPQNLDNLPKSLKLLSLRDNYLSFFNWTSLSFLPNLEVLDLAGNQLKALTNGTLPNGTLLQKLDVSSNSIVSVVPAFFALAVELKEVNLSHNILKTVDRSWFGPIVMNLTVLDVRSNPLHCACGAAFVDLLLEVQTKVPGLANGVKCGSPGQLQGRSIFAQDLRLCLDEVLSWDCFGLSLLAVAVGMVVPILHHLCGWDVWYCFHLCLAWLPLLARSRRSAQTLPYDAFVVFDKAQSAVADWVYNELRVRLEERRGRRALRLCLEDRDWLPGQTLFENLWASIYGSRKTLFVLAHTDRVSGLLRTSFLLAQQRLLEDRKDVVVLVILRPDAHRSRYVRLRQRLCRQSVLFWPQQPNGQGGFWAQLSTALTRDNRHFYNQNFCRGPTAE
Briefly: Activation of mouse TLR9 expressed in HEK293 cells assessed as NF-kappaB level at 1 ug/mL after 18 hrs by reporter gene assay. It counts as cell-based. The method, boiled down:
(§2)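 HEK293 cells stably expressing mouse TLR9 were transiently transfected with a SEAP reporter for 6 h, then stimulated with ODN at 0.1, 0.3 or 1 μg/mL for 18 h. Reporter expression is given as fold change in NF-κB activity over medium. Representative of two independent experiments.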
A general note: Reporter assays use an easily measured gene product as a stand-in for the process of interest.

In test [7] the test system is Mus musculus. Briefly: Immunostimulatory activity in C57BL/6 mouse assessed as induction of IL12 level in serum at 2 mg/kg, sc after 2 hrs by sandwich ELISA. On the set-up: dose 2 mg/kg. The class given is functional, organism-based. Summed up:
as §1

The target of test [8] is T1, Toll-like receptor 9 (Mus musculus). Description: Activation of mouse TLR9 expressed in HEK293 cells assessed as NF-kappaB level at 0.3 ug/mL after 18 hrs by reporter gene assay. It counts as cell-based. Summed up:
as §2

For test [9], the system named is Mus musculus. Briefly: Immunostimulatory activity in C57BL/6 mouse assessed as inhibition of 5'-CTATCTGACGTTCTCTGT-3'-induced IL12 production in serum at 2 mg/kg, sc administered 24 hrs prior to 5'-CTATCTGACGTTCTCTGT-3' challenge measured after 2 hrs by sandwich ELISA. The class given is functional. Particulars: C57BL/6, sc, route subcutaneous. The method, boiled down:
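C57BL/6 mice were pretreated sc in the right flank with 2, 5 or 10 mg/kg ODN. After 24 h, the TLR9 agonist ODN was given at 0.5 mg/kg sc in the left flank. Serum IL-12 was measured by ELISA 2 h later. Representative of two experiments.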

Test [10] concerns Mus musculus. Briefly: Immunostimulatory activity in C57BL/6 mouse assessed as induction of MIP-1alpha level in serum at 2 mg/kg, sc after 2 hrs by Luminex multiplex assay. It counts as functional, organism-based. The arrangement: dose 2 mg/kg. The method, boiled down: as §1
Test [11] concerns Splenocyte. Description: Inhibition of 5'-CTATCTGACGTTCTCTGT-3'-induced IL6 secretion in C57BL/6 mouse splenocytes at 4 ug/ml after 24 hrs by sandwich ELISA. It counts as functional, cell-based. The method, boiled down: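 Splenocytes from 5–8-week C57BL/6 mice, 5 × 10^6 cells/mL in RPMI complete medium, were co-incubated with the TLR9 agonist ODN (1 µg/mL) plus test ODN at 1 or 4 µg/mL, or over a concentration series, at 37 °C for 24 h. Supernatant IL-12 or IL-6 was measured by sandwich ELISA. Runs were done in duplicate, with three independent experiments.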

Activity calls are given as the source filed them. No cut-off for these calls is given here.

For the compound `COC1[C@H](n2cc(C)c(N)nc2=O)O[C@H](COP(=O)(S)O[C@H]2C[C@H](n3cnc4c(N)ncnc43)O[C@@H]2COP(=O)(S)O[C@H]2C[C@H](n3cnc4c(=O)[nH]c(N)nc43)O[C@@H]2COP(=O)(S)O[C@H]2C[C@H](n3cc(C)c(=O)[nH]c3=O)O[C@@H]2COP(=O)(S)O[C@H]2C[C@H](n3ccc(N)nc3=O)O[C@@H]2COP(=O)(S)O[C@H]2C[C@H](n3cc(C)c(=O)[nH]c3=O)O[C@@H]2COP(=O)(S)O[C@H]2C[C@H](n3cnc4c(N)ncnc43)O[C@@H]2COP(=O)(S)O[C@H]2C[C@H](n3cc(C)c(=O)[nH]c3=O)O[C@@H]2COP(=O)(S)O[C@H]2C[C@H](n3ccc(N)nc3=O)O[C@@H]2CO)[C@H]1OP(=O)(S)OC[C@H]1O[C@@H](n2cnc3c(=O)[nH]c(N)nc32)C[C@@H]1OP(=O)(S)OC[C@H]1O[C@@H](n2cc(C)c(=O)[nH]c2=O)C[C@@H]1OP(=O)(S)OC[C@H]1O[C@@H](n2cc(C)c(=O)[nH]c2=O)C[C@@H]1OP(=O)(S)OC[C@H]1O[C@@H](n2ccc(N)nc2=O)C[C@@H]1OP(=O)(S)OC[C@H]1O[C@@H](n2cc(C)c(=O)[nH]c2=O)C[C@@H]1OP(=O)(S)OC[C@H]1O[C@@H](n2ccc(N)nc2=O)C[C@@H]1OP(=O)(S)OC[C@H]1O[C@@H](n2cc(C)c(=O)[nH]c2=O)C[C@@H]1OP(=O)(S)OC[C@H]1O[C@@H](n2cnc3c(=O)[nH]c(N)nc32)C[C@@H]1OP(=O)(S)OC[C@H]1O[C@@H](n2cc(C)c(=O)[nH]c2=O)C[C@@H]1O` (some centres undefined), the result (in the test on J774; in the test on Mus musculus [1]; with Mus musculus [2]; in the test on Mus musculus [3]; in [6]; with Mus musculus [7]) was inactive. Moreover, the result (in test [8]; with Mus musculus [10]) was inactive. In addition, the outcome with Mus musculus [4] and in the test with Splenocyte [5] was Active. Further, the inhibition in vivo (commonly the share of the control response that was lost under treatment) at 2 mg/kg in the test on Mus musculus [9] worked out at 50%.

With `CO[C@@H]1[C@H](OP(=O)(S)OC[C@H]2O[C@@H](n3cnc4c(=O)[nH]c(N)nc43)C[C@@H]2OP(=O)(S)OC[C@H]2O[C@@H](n3cc(C)c(=O)[nH]c3=O)C[C@@H]2OP(=O)(S)OC[C@H]2O[C@@H](n3cc(C)c(=O)[nH]c3=O)C[C@@H]2OP(=O)(S)OC[C@H]2O[C@@H](n3ccc(N)nc3=O)C[C@@H]2OP(=O)(S)OC[C@H]2O[C@@H](n3cc(C)c(=O)[nH]c3=O)C[C@@H]2OP(=O)(S)OC[C@H]2O[C@@H](n3ccc(N)nc3=O)C[C@@H]2OP(=O)(S)OC[C@H]2O[C@@H](n3cc(C)c(=O)[nH]c3=O)C[C@@H]2OP(=O)(S)OC[C@H]2O[C@@H](n3cnc4c(=O)[nH]c(N)nc43)C[C@@H]2OP(=O)(S)OC[C@H]2O[C@@H](n3cc(C)c(=O)[nH]c3=O)C[C@@H]2O)[C@@H](COP(=O)(S)O[C@H]2C[C@H](n3cnc4c(N)ncnc43)O[C@@H]2COP(=O)(S)O[C@H]2C[C@H](n3cnc4c(=O)[nH]c(N)nc43)O[C@@H]2COP(=O)(S)O[C@H]2C[C@H](n3cc(C)c(=O)[nH]c3=O)O[C@@H]2COP(=O)(S)O[C@H]2C[C@H](n3ccc(N)nc3=O)O[C@@H]2COP(=O)(S)O[C@H]2C[C@H](n3cc(C)c(=O)[nH]c3=O)O[C@@H]2COP(=O)(S)O[C@H]2C[C@H](n3cnc4c(N)ncnc43)O[C@@H]2COP(=O)(S)O[C@H]2C[C@H](n3cc(C)c(=O)[nH]c3=O)O[C@@H]2COP(=O)(S)O[C@H]2C[C@H](n3ccc(N)nc3=O)O[C@@H]2CO)O[C@H]1n1ccc(N)nc1=O` (some centres undefined), the outcome (in the test with J774; in the test with Mus musculus [1]; with Mus musculus [2]; in the test with Mus musculus [3]; in test [6]; in the test with Mus musculus [7]) was inactive. The outcome (in test [8]; with Mus musculus [10]) was inactive. Further, the result in the test with Splenocyte [11], in the test with Mus musculus [4] and in the test with Splenocyte [5] was Active. In addition, in the test with Mus musculus [9], the inhibition in vivo at 2 mg/kg was determined as 50%.

On to `COC1[C@H](n2cnc3c(=O)[nH]c(N)nc32)O[C@H](COP(=O)(S)O[C@H]2C[C@H](n3cc(C)c(N)nc3=O)O[C@@H]2COP(=O)(S)O[C@H]2C[C@H](n3cnc4c(N)ncnc43)O[C@@H]2COP(=O)(S)O[C@H]2C[C@H](n3cnc4c(=O)[nH]c(N)nc43)O[C@@H]2COP(=O)(S)O[C@H]2C[C@H](n3cc(C)c(=O)[nH]c3=O)O[C@@H]2COP(=O)(S)O[C@H]2C[C@H](n3ccc(N)nc3=O)O[C@@H]2COP(=O)(S)O[C@H]2C[C@H](n3cc(C)c(=O)[nH]c3=O)O[C@@H]2COP(=O)(S)O[C@H]2C[C@H](n3cnc4c(N)ncnc43)O[C@@H]2COP(=O)(S)O[C@H]2C[C@H](n3cc(C)c(=O)[nH]c3=O)O[C@@H]2COP(=O)(S)O[C@H]2C[C@H](n3ccc(N)nc3=O)O[C@@H]2CO)[C@H]1OP(=O)(S)OC[C@H]1O[C@@H](n2cc(C)c(=O)[nH]c2=O)C[C@@H]1OP(=O)(S)OC[C@H]1O[C@@H](n2cc(C)c(=O)[nH]c2=O)C[C@@H]1OP(=O)(S)OC[C@H]1O[C@@H](n2ccc(N)nc2=O)C[C@@H]1OP(=O)(S)OC[C@H]1O[C@@H](n2cc(C)c(=O)[nH]c2=O)C[C@@H]1OP(=O)(S)OC[C@H]1O[C@@H](n2ccc(N)nc2=O)C[C@@H]1OP(=O)(S)OC[C@H]1O[C@@H](n2cc(C)c(=O)[nH]c2=O)C[C@@H]1OP(=O)(S)OC[C@H]1O[C@@H](n2cnc3c(=O)[nH]c(N)nc32)C[C@@H]1OP(=O)(S)OC[C@H]1O[C@@H](n2cc(C)c(=O)[nH]c2=O)C[C@@H]1O` (some centres undefined), for which the outcome (in the test with J774; with Mus musculus [1]; in the test on Mus musculus [2]; in the test with Mus musculus [3]; in test [6]; in the test with Mus musculus [7]) was inactive. Also, the result (in test [8]; with Mus musculus [10]) was inactive. The result with Mus musculus [4] and with Splenocyte [5] was Active. Moreover, the inhibition in vivo at 2 mg/kg in the test with Mus musculus [9] was found to be 14%.
